In the library only some 1.7% were active in any assay of this set; here they are far more common.
Rtt109 Vps75: inhibitors of Candida albicans Rtt109/Vps75 histone acetyltransferase; Q5AAJ8; purified Rtt109/Vps75, ThioGlo CoA-SH fluorescence, 4 h; inhibition, % at 34.9 µM; 0.16% of 330,000 active; AID 540336;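 active = inhibition of at least 50% in every replicate; inconclusive = best replicate reaches 50% inhibition but some replicates fall short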
Target sequence (Q5AAJ8 whole entry, looked up): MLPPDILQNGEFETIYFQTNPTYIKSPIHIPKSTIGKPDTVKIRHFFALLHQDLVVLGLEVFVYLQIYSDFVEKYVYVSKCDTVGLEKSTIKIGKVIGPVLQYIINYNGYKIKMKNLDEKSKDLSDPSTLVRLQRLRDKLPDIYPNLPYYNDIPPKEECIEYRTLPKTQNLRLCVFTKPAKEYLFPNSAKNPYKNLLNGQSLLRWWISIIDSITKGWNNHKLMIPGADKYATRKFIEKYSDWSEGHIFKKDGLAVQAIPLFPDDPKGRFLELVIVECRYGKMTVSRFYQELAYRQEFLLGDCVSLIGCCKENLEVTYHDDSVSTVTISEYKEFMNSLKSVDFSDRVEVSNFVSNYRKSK
PfHsp90 set2: reduces growth (ATP signal) of yeast expressing P. falciparum Hsp90; S. cerevisiae expressing PfHsp90, BacTiter-Glo ATP, 48 h; yeast lacking PDR1 and PDR3 efflux regulators; inhibition, % at 9.4 µM; 0.32% of 310,000 active; AID 504621;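 active = every replicate shows inhibition above about 80%, whatever the replicate mean, limit read from the data; inconclusive = mean inhibition reaches the set limit but some replicate falls short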;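 note: 0% = DMSO neutral controls and 100% = 20 µM radicicol positive controls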
SKKanGAS inh: inhibitors of SKKanGAS S. pyogenes growth in kanamycin (SK-promoter or general growth effect) | inhibition, % at 7.5 µM | 1.3% of 300,000 active | BacTiter-Glo, 6 h | AID 1662;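 active = mean replicate score, as percent of positive control median, at least 50; inconclusive = mean below 50 but one replicate at or above 50; inactive = mean and every replicate below 50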;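 note: strain carries kanamycin resistance gene driven by streptokinase promoter and grows in 40 µg/ml kanamycin; loss of luminescence reflects streptokinase promoter inhibition or plain growth inhibition; 0% = median of DMSO wells and 100% = positive control at its reference dose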
PglD DTNB: blocks C. jejuni PglD acetyltransferase activity | AID 602405 | purified PglD enzyme, DTNB colorimetric CoA detection | inhibition, % at 12.5 µM | 0.098% of 360,000 active; in the data active = inhibition above about 16%, passing the limit was not always enough; inconclusive = no clear call, values can overlap the other calls
CSC inhib: blocks cancer stem cells. cancer stem cell-like cells viability, luminescence. inhibition, % at 7.5 µM. 1.1% of 300,000 active. AID 2717; in the data active = inhibition above about 75%; inconclusive = no clear call, values can overlap the other calls; tested in HMLE shEcad cells
FN deposition inh: fibronectin deposition inhibition | AH1F fibroblasts, Alexa488-fibronectin deposition fluorescence, overnight | inhibition, % at 12.6 µM | 0.086% of 350,000 active | AID 743247;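 active = mean inhibition across replicates of 30% or more, regardless of how many single replicates reach that level; inconclusive = mean under 30% yet at least half of replicates reach 30%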;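 note: positive control wells lacked labelled fibronectin entirely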
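test system = AH1F fibroblasts assembling fluorescent fibronectin matrix | quantity = 10000 AH1F cells per well | buffer or medium = DMEM plus 2% serum, read in PBS | doses = single dose, pinned | incubation = 1 h cell attachment, overnight exposure to compound and label | detection = fluorescence at 485 nm excitation, 525 nm emission | read-out basis = inhibition from reduced deposited-fibronectin fluorescence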
Active calls of the source: *.

COc1cc2nc(SCc3ccc(C(F)(F)F)cc3)n(Cc3cccs3)c(=N)c2cc1OC was read as Rtt109 Vps75 13, PfHsp90 set2 -22, SKKanGAS inh 3, PglD DTNB 4, CSC inhib 15 and FN deposition inh -4.
`COc1cccc2nc3cc(C)c(C)cc3nc12` gave Rtt109 Vps75 6, PfHsp90 set2 66, SKKanGAS inh 54*, PglD DTNB 1, CSC inhib 51 and FN deposition inh 1.
`Oc1ccccc1C1SC(c2ccccc2O)SC(c2ccccc2O)S1` (centres undefined) gave Rtt109 Vps75 -2, PglD DTNB -4 and FN deposition inh -2.
Screening CC(C)(C)c1cc(CCC(=O)NNC(=O)c2ccco2)cc(C(C)(C)C)c1O returned Rtt109 Vps75 2, PfHsp90 set2 -14, SKKanGAS inh 23, CSC inhib -3 and FN deposition inh -1.
Screening COc1cc2c(cc1OC)C(=O)N1[C@H]3c4ccccc4OC[C@@H]3[C@H](c3ccccc3)[C@]1(C)C(=O)N2 returned Rtt109 Vps75 5, PfHsp90 set2 86*, PglD DTNB 1, CSC inhib 7 and FN deposition inh -10.
O=C(NNC(=O)c1cc(-c2ccc(Cl)cc2Cl)nc2ccccc12)Nc1ccccc1 was read as Rtt109 Vps75 -5, PfHsp90 set2 8, SKKanGAS inh 74*, PglD DTNB 5 and CSC inhib -11.
For Oc1ccccc1N=Nc1ccccc1O the results were Rtt109 Vps75 -10, PfHsp90 set2 0, SKKanGAS inh 59* and FN deposition inh 15.
C[C@H]1CN([C@@H](C)CO)C(=O)c2cc(NC(=O)C3CC3)ccc2O[C@H]1CN(C)CC1CCCCC1 was read as PglD DTNB 3.
For Clc1ccc(/C=C/c2nc3ccccc3[nH]2)cc1 the results were Rtt109 Vps75 -7, PfHsp90 set2 59, SKKanGAS inh 17, PglD DTNB 0, CSC inhib 76* and FN deposition inh 7.
Screening C[C@@H]1CN([C@@H](C)CO)C(=O)c2cc(C#Cc3ccccc3F)cnc2O[C@@H]1CN(C)C(=O)Cc1cccnc1 returned PglD DTNB -3.
`COc1ccc(C(=O)NC(=S)N(Cc2ccccc2)Cc2ccccc2)cc1` gave Rtt109 Vps75 7, PfHsp90 set2 -67, SKKanGAS inh 96*, PglD DTNB 3 and CSC inhib 29.
For O=C1CSc2ccc(C(=O)Nc3cccc(S(=O)(=O)Nc4ccc(Br)cc4)c3)cc2N1 the results were Rtt109 Vps75 -4, SKKanGAS inh 73* and CSC inhib 87*.
`COc1ccc(-c2nnc(-c3cc4ccccc4oc3=O)o2)cc1` gave Rtt109 Vps75 -6, PfHsp90 set2 8, SKKanGAS inh -5, PglD DTNB 2, CSC inhib -2 and FN deposition inh -3.
O=C(/C=C/c1ccc(F)cc1)NC(=S)NNC(=O)c1cnccn1 was read as Rtt109 Vps75 4, PfHsp90 set2 108*, SKKanGAS inh 109*, CSC inhib 52 and FN deposition inh 9.
Screening O=C(O)c1ccccc1C(=O)Nc1ccc(-n2ccc(C(F)(F)F)n2)cc1 returned Rtt109 Vps75 -1, PfHsp90 set2 18, SKKanGAS inh -4, CSC inhib -5 and FN deposition inh -9.
`CC(=O)Nc1cccc2c1O[C@@H](CN(C)C)[C@H](C)CN(C)C2=O` gave FN deposition inh -6.
COc1ccc2c(c1)OC[C@H]1[C@H]2N2C(=O)c3cc(OC)c(OC)cc3NC(=O)[C@@]2(C)[C@H]1c1ccccc1 was read as Rtt109 Vps75 5, PfHsp90 set2 -27, PglD DTNB 3, CSC inhib 4 and FN deposition inh 10.
`COc1ccc(NC(=O)c2cc([N+](=O)[O-])ccc2O)cc1` gave Rtt109 Vps75 5, PfHsp90 set2 76*, SKKanGAS inh 74* and CSC inhib 82*.
For CC[C@H](CO)Nc1nc(Nc2cccc(Cl)c2)c2ncn(C(C)C)c2n1 the results were Rtt109 Vps75 11, PfHsp90 set2 3, SKKanGAS inh 17, PglD DTNB -2, CSC inhib 82* and FN deposition inh 7.
For O=C(CCCN1C(=O)/C(=C/c2ccccc2)SC1=S)NCCCn1ccnc1 the results were Rtt109 Vps75 21, PfHsp90 set2 2, SKKanGAS inh 0, PglD DTNB -3, CSC inhib 90* and FN deposition inh -10.
